Assay outcomes (PubChem)
Sampled rows, rich in hits. Any-hit rate of the full collection: about 3.5%.
SIAE primary = blocks human sialic acid acetylesterase | Q9HAT2 | SIAE FP-Rh probe binding, fluorescence polarization | inhibition, % at 9.66 µM | 370,000 compounds, 0.69% hits | AID 1053197;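 active = inhibition above a cutoff: mean of compounds within the control limits plus 3 SD of those, cut at about 17% in these data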;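 note: 0% = plate median of compound wells and 100% = probe without SIAE protein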
ABHD4 inh = ABHD4 (mouse) inhibition, primary FP screen. Q8VD66. AID 720543. 370,000 compounds, 0.54% hits. inhibition, % at 8.92 µM. purified mABHD4, FP-Rh probe fluorescence polarization;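 active = inhibition exceeding the mean over every tested compound plus 3 SD, cut at about 30% in these data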;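 note: 0% = plate median of compound wells and 100% = S159A mutant with DMSO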
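Doses – 8.92 µM, single dose · Material – wild-type mouse ABHD4 protein · Replication – single well per compound (singlicate) · Measure – percent inhibition of probe binding, normalized to plate controls · Schedule – 45 min compound pre-incubation plus 60 min probe step, 25 °C · Detection – fluorescence polarization with parallel and perpendicular emission, 525/598 nm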
TCR-CD3 inh = blocks the human TCR-CD3 interaction; TAMRA-labeled TCR probe fluorescence, biochemical; inhibition, % at 9.4 µM; 360,000 compounds, 0.37% hits; in the data active = inhibition above about 19%;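 note: recombinant mutant TCR 2C K166C tagged with TAMRA read by polarization; 0% = receptor in buffer alone and 100% = receptor with positive control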
rCAG RNA binder = molecules binding r(CAG) RNA repeats. r(CAG) RNA repeat, TO-PRO-1 dye displacement fluorescence. inhibition, % at 3 µM. 370,000 compounds, 1.3% hits. AID 651821;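 active = inhibition above the plate cutoff, the mean of all test compounds on that plate plus 3 SD, cut at about 35% in these data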;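 note: 0% = DMSO alone and 100% = 100 µM mitoxantrone as full dye displacement; higher means more dye released from RNA so lower well fluorescence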
HTRA1 inhibitor = HTRA1 (human) protease inhibition; Q92743; recombinant HTRA1, FP-rhodamine activity-based probe, fluorescence polarization; inhibition, % at 5.96 µM; 340,000 compounds, 0.5% hits; AID 504803; in the data active = inhibition above about 36%;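 note: 0% = enzyme with DMSO and 100% = wells lacking enzyme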
Target sequence (Q92743 whole entry, looked up): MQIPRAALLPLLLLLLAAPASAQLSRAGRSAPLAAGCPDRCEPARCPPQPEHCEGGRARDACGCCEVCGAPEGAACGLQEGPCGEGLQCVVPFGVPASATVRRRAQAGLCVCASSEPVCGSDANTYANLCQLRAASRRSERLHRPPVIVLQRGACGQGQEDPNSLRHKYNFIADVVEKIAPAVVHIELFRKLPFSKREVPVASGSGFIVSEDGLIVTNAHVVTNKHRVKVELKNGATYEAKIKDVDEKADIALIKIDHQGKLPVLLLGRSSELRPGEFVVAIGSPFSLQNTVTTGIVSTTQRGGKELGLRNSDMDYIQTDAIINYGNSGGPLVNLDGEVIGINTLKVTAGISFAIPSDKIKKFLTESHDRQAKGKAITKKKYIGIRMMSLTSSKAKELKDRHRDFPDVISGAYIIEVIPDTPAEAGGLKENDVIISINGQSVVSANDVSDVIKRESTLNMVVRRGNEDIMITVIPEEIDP
PRMT1 inh = inhibitors of human PRMT1 | Q99873 | inhibition, % at 2.79 µM | 370,000 compounds, 1.3% hits | AID 652257 | recombinant PRMT1, activity-based probe fluorescence polarization;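 active = inhibition above about 21% made by adding two undisclosed values, limit read from the data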
rCAG bind conf = r(CAG) RNA repeat binding, confirmation | inhibition, % at 3 µM | shares compounds with rCAG RNA binder | TO-PRO-1 dye displacement fluorescence | 4,300 compounds, 70% hits | AID 652065;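 active = inhibition above a per-plate cutoff, the mean inhibition of sample wells plus 3 SD, cut at about 35% in these data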;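 note: loss of TO-PRO-1 fluorescence as compound displaces dye from 1x1 AA loop RNA; 0% = DMSO only wells and 100% = 100 µM mitoxantrone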
dCAG dye counter = counter-screen for rCAG RNA binders: DNA CAG dye complex inhibitors. AID 652068. d(CAG) DNA oligo TO-PRO-1 dye displacement, fluorescence. 4,300 compounds, 94% hits. shares compounds with rCAG RNA binder. inhibition, % at 3 µM;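 active = inhibition above its plate's cutoff, the mean test-well inhibition plus 3 SD, cut at about 4.8% in these data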;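 note: 0% = DNA dye mix with DMSO and 100% = 100 µM mitoxantrone; hits displace the dye from DNA and so lower well fluorescence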
Active calls of the source: *; . = no result given.

SMILES	SIAE primary	ABHD4 inh	TCR-CD3 inh	rCAG RNA binder	HTRA1 inhibitor	PRMT1 inh	rCAG bind conf	dCAG dye counter
COc1cc(/C=C2\SC(=S)N(C(C(=O)O)c3ccccc3)C2=O)cc(OC)c1OC (stereo unspecified)	-6.8	-3.0	-4.6	56.0*	-10.1	15.6	64.3*	24.4*
Cc1cc(NC(=S)N(Cc2ccc(Cl)cc2)Cc2ccc(C(=O)O)cc2)ccc1Cl	-3.1	-23.3	6.3	69.4*	-90.5	-1.0	82.6*	46.8*
CCOC(=O)c1c(-c2ccccc2)oc2ccc(O)cc12	-10.0	-7.5	-5.2	2.9	-27.8	4.9	.	.
CC1CCCCC1C(=O)N1CCC(Oc2cccnc2)CC1 (stereo unspecified)	2.2	0.2	.	-0.7	.	1.1	.	.
CCOc1ccc(/C=C2\SC(=S)N(NS(=O)(=O)c3ccc(C)cc3)C2=O)cc1OC	-10.8	-12.3	2.8	83.0*	-26.3	0.6	76.1*	40.7*
CO[C@@H]1[C@@H](OC(N)=O)[C@@H](O)[C@H](Oc2ccc3c(O)c(NC(=O)c4ccc(O)c(CC=C(C)C)c4)c(=O)oc3c2C)OC1(C)C	0.0	14.9	0.8	50.4*	.	-1.2	56.3*	26.0*
C[C@H]1CCCC(=O)N[C@@H](c2ccccc2)[C@@H](C)CCCC(=O)N[C@H]1c1ccccc1	2.4	5.1	.	3.5	.	2.2	.	.
CS(=O)(=O)C1=NSC2=NC(=O)/C(=C\c3ccc(OC(=O)c4ccco4)c(Br)c3)C(=N)N21	-21.2	-7.8	-4.2	40.3*	2.6	3.3	83.1*	52.5*
Cc1ccc(-n2c(SCc3cccc(F)c3)nnc2-c2cccc(C)c2)cc1	-9.2	-4.0	.	0.2	.	6.0	.	.
CCOC(=O)CSc1nc2c(sc(=S)n2-c2ccc(OCC)cc2)c(=O)[nH]1	-1.8	-4.3	4.5	43.2*	-11.2	-0.9	38.8*	10.2*
COc1ccccc1Cc1c(-c2ccccc2)nc2ccc(Br)cn12	1.0	4.4	-4.3	16.8	.	-0.7	.	.
O=C1N=c2ccccc2=C1c1sc(NS(=O)(=O)c2ccccc2)nc1O	-10.2	28.4	9.1	41.3*	1.6	2.1	24.8	6.0*
CCOc1ccc2nc(S(=O)(=O)NC(=O)C3(C)CCN3C(=O)CCc3cccs3)sc2c1 (stereo unspecified)	-4.2	3.2	4.7	38.4*	.	-3.8	37.0*	9.9*
CCCNC(=O)c1ccc(COc2ccc(Cl)cc2)o1	0.5	-1.9	9.8	4.4	-3.1	1.0	.	.
COc1cccc(C2C(C(N)=O)=C(C)Nc3nc(CCCO)nn32)c1OC (stereo unspecified)	-0.3	4.7	-6.6	1.0	-0.4	8.2	.	.
CCc1ccc(NC(=S)N(Cc2ccc(Cl)cc2)Cc2ccc(C(=O)O)cc2)cc1	-0.2	-7.3	0.2	68.5*	-30.0	0.8	61.5*	23.3*
O=C(OC12CCCN(C1)/C(=C/c1ccccc1)C2)C1CCCC1 (stereo unspecified)	1.3	-2.9	.	0.4	.	-0.5	.	.
Cc1ccc(N2C(=O)CC(Sc3ncccc3C(=O)O)C2=O)cc1 (stereo unspecified)	11.7	-0.1	4.1	-3.2	2.4	0.5	.	.
CCN(CC)C(=O)CSc1nc2c(sc(=S)n2-c2ccc(C)cc2C)c(=O)[nH]1	-5.2	2.3	-2.2	39.2*	-10.3	3.2	46.5*	14.6*
Cc1ccc(-c2nc3ccc(C)cn3c2Cc2ccccc2C(F)(F)F)cc1	-7.8	10.0	0.3	35.7*	.	-1.9	20.5	4.3
Cc1c(C)n(Cc2ccc(-c3ccccc3C(=O)O)cc2)c2ccc(C(=O)N[C@@H](C)c3ccc([N+](=O)[O-])cc3)cc12	-9.5	8.7	.	73.5*	.	5.0	74.4*	34.8*
Cc1cc(C(F)(F)F)n(-c2nc(C(=O)NNS(=O)(=O)c3ccccc3[N+](=O)[O-])cs2)n1	1.9	10.1	3.5	45.0*	-1.3	-1.6	27.0	8.6*
CCOC(=O)c1sc(NC(=O)Nc2ccc(Cl)cc2)nc1C	-0.3	-1.0	1.2	35.9*	-6.4	5.1	35.8*	24.6*
COc1cc(/C=C/C(=O)O)ccc1OS(=O)(=O)c1c(C)c(C)cc(C)c1C	-2.9	-5.3	0.5	55.8*	-28.5	6.7	55.6*	15.6*
COc1ccc(NC(=O)Nc2nnc(-c3ccncc3)s2)cc1	-1.5	2.7	3.6	41.8*	-1.2	2.1	17.9	8.9*
SMILES	SIAE primary	ABHD4 inh	TCR-CD3 inh	rCAG RNA binder	HTRA1 inhibitor	PRMT1 inh	rCAG bind conf	dCAG dye counter
Cc1cccc(NS(=O)(=O)c2ccc(C)c(NS(=O)(=O)c3cccs3)c2)c1	-9.4	2.6	-3.4	36.2*	-12.6	1.7	27.5	7.9*
COc1ccc(Cl)cc1NC(=O)CSc1nc(-c2ccccc2)cc(=O)[nH]1	-1.9	-7.5	5.7	42.9*	-13.1	-3.1	67.5*	30.1*
O=C(NN=C1C2CC3CC(C2)CC1C3)c1ccncc1	2.1	-4.9	6.8	1.3	-0.5	-0.5	.	.
O=Cc1ccc(N2N=C(c3ccccc3)CC2c2ccccc2)cc1 (stereo unspecified)	10.4	10.7	-0.5	7.6	-47.0	2.1	.	.
N#C/C(=N\Nc1cccc([N+](=O)[O-])c1)C(=O)c1ccc(Br)cc1	-6.2	14.0	-6.1	75.9*	-19.5	5.5	87.0*	52.4*
CCn1c(SCc2c(F)cccc2F)nc2sc3c(c2c1=O)CCCC3	-1.8	5.4	.	3.6	.	1.8	.	.
CC(OC(=O)c1ccc2ccccc2c1)C(=O)N(C)Cc1ccccc1 (stereo unspecified)	-6.3	-9.9	0.7	-4.4	-23.2	-0.2	.	.
CCc1nnc(NS(=O)(=O)c2ccc(N/C=C/C(=O)c3ccc(OC)cc3)cc2)s1	-11.5	-23.4	4.7	59.5*	-14.6	16.0	65.5*	29.0*
COc1cccc(N2CCN(C(=O)COc3cc(=O)n(C)c4ccccc34)CC2)c1	-3.9	-5.8	.	-1.6	.	0.5	.	.
O=C(CNC(=O)c1ccccc1F)NCCc1ccc(Cl)cc1Cl	-0.5	0.9	8.9	-4.9	-12.7	1.3	.	.
Nc1[nH]c2cc(Cl)ccc2c1C(=O)N1CCOCC1	2.8	4.6	.	4.3	.	-2.9	.	.
CCN(CC)CC(=O)N1c2ccccc2Sc2ccccc21	-7.8	-0.3	6.8	-6.6	0.8	0.4	.	.
